Bioassay records from PubChem.
UCH37 inh: human UCH37 deubiquitinating enzyme inhibition; Q9Y5K5; purified proteasome/UCH37, Ub-AMC cleavage fluorescence; inhibition, % (no concentration beside the values); 330,000 compounds, 0.33% hits; AID 588478;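 active = mean inhibition over replicate wells above about 20%, limit read from the data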;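 note: 0% = compound-free wells with enzyme and 100% = wells lacking proteasome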
Target sequence (Q9Y5K5 whole entry, looked up): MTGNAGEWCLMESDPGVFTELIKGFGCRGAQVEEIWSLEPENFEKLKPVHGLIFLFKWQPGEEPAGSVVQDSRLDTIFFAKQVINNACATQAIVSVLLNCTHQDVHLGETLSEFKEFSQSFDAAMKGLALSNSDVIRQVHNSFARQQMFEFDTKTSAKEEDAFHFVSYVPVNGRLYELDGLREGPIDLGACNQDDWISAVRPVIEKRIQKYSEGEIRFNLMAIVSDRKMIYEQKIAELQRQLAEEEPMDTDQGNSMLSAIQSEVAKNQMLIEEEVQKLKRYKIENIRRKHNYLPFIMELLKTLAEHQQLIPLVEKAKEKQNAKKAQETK
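Material: Human UCH37 enzyme supplied as purified proteasome complex | Schedule: 30 min preincubation with enzyme, 25 min cleavage at room temperature | Detection: AMC fluorescence 355/460 nm | Measure: % inhibition of Ub-AMC cleavage fluorescence | Controls: Wells without proteasome as full block, compound-free enzyme plus substrate as uninhibited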
M18AAP inhibitor: blocks P. falciparum M18 aspartyl aminopeptidase. recombinant PfM18AAP, H-Glu-NHMec fluorogenic cleavage. inhibition, % at 7.35 µM. 290,000 compounds, 1.2% hits. AID 1822;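 active = inhibition above the campaign mean inhibition over all tested compounds plus 3 SD, cut at about 28% in these data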;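 note: 0% = plate median of test compound wells and 100% = 2 mM ZnCl2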
HDAC3 inhib: inhibitors of human histone deacetylase 3; recombinant HDAC3, fluorogenic peptide/trypsin coupled, fluorescence; inhibition, % at 8.3 µM; 320,000 compounds, 0.15% hits; in the data active = inhibition above about 26%, passing the limit was not always enough; inconclusive = no clear call, values can overlap the other calls
FAS-TE inh: inhibitors of human fatty acid synthase thioesterase domain; recombinant FAS-TE, OMFH fluorogenic substrate, fluorescence endpoint; AID 602261; inhibition, % at 15 µM; 360,000 compounds, 0.67% hits;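 active = compounds whose normalised, plate-corrected inhibition of enzyme fluorescence in the single-dose primary screen is 50% or more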;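 note: 0% = DMSO with enzyme and 100% = substrate without enzyme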
ALR inh: inhibitors of human sulfhydryl oxidase ALR; AID 485317; P55789; 290,000 compounds, 3.8% hits; purified ALR, DTT oxidation, H2O2 HRP-luminol luminescence; inhibition, % (concentration not given with the values);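 active = mean replicate inhibition above about 79%, with every replicate also reaching it, limit read from the data; inconclusive = only one of the two criteria met; inactive = mean below limit and not every replicate reaching it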
Target sequence (P55789 whole entry, looked up): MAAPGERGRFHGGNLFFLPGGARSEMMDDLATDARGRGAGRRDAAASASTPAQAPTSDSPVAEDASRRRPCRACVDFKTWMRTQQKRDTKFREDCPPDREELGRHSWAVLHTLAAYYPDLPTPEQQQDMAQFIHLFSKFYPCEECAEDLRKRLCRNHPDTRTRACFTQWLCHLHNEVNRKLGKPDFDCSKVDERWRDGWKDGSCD
Rtt109 Vps75: C. albicans Rtt109 histone acetyltransferase inhibition; 330,000 compounds, 0.16% hits; AID 540336; purified Rtt109/Vps75, ThioGlo CoA-SH fluorescence, 4 h; Q5AAJ8; inhibition, % at 34.9 µM;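 active = inhibition of at least 50% in every replicate; inconclusive = best replicate reaches 50% inhibition but some replicates fall short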
An asterisk follows results filed as active; i = inactive; ? = inconclusive; · = not tested or not shown. An excerpt weighted towards active compounds, which were near 4.6% of everything screened.

SMILES | UCH37 inh | M18AAP inhibitor | HDAC3 inhib | FAS-TE inh | ALR inh | Rtt109 Vps75
O=C(NCCCO)Nc1ccc2nc(-c3ccco3)c(-c3ccco3)nc2c1 | · | 10 | 14 | · | -21 | ·
Cc1ccc(-n2c(-c3nn(C)c(C)c3Cl)n[nH]c2=S)cc1 | 3 | 8 | 9 | 1 | 86* | 8
O=C(NN=Cc1cn(-c2cccs2)nc1-c1ccccc1)c1ccccc1Br | 3 | · | · | · | · | ·
CC1(C)OC(=O)C2(Cc3ccccc3N3CCCCC32)C(=O)O1 (centres undefined) | 0 | 29* | 0 | -6 | 99* | 23
O=C(/C=C/c1cccc([N+](=O)[O-])c1)c1ccc2c(c1)OCCO2 | 3 | 8 | 1 | 4 | 96* | -3
C(=NNc1ccccc1)c1ccc(N2CCOCC2)cc1 | -7 | · | · | · | · | ·
CCN1CCN(c2cc(C)c3cc(NC(=O)c4ccc5c(c4)OCO5)ccc3n2)CC1 | 6 | 4 | -6 | 2 | 84* | -5
CCC1Nc2ncnc(N3CCc4ccccc4C3)c2N(Cc2ccc(Cl)cc2)C1=O (centres undefined) | 0 | · | 4 | 17 | 0 | 2
COC(=O)c1ccc(NC(=O)CSc2nc(=O)cc(N)n2-c2ccccc2)cc1 | 2 | 2 | 4 | -6 | 99* | -6
O=C(NC(=NO)c1ccccc1)Nc1ccc(Cl)cc1 | 1 | · | · | · | · | ·
N#C/C=C1/NC(=O)c2ccccc2S1 | 5 | 29* | 3 | -6 | 56 | 2
N#Cc1c(N=Cc2ccc(O)c([N+](=O)[O-])c2)sc2c1CCCC2 | 4 | · | · | · | · | ·
COc1ccc(N2CCN(C(c3cccs3)C(C)NC(=O)C(=O)N3CCOCC3)CC2)cc1 (centres undefined) | 1 | 4 | -7 | -8 | ? | 0
CC(C)(C)OC(=O)CNC(=O)c1[nH]cnc1C(=O)NCC(=O)OCc1ccccc1 | 31* | 4 | 3 | 11 | · | 11
CN1C2CCC1CC(NC(=O)CSCc1ccc(Cl)cc1Cl)C2 (centres undefined) | 6 | -1 | -6 | -4 | 98* | -3
O=c1cc(N=Nc2ccc(Cl)cc2)[nH]c(=O)[nH]1 | 5 | 70* | -8 | -11 | -37 | 2
Cc1nonc1C(=O)N1CCCC(Nc2ccc(C(C)C)cc2)C1 (centres undefined) | 1 | -4 | 0 | 23 | -3 | 6
C/C(C=NNC(=O)c1cc(-c2cccn2C)n[nH]1)=C\c1ccccc1 | 6 | · | · | · | · | ·
CCOc1c(O)ccc(C2NC(=O)NC(C)=C2C(=O)OC)c1[N+](=O)[O-] (centres undefined) | 1 | -7 | -4 | -4 | 34 | 3
CC(=N/N=C1\NC(=O)C(C)S1)c1ccco1 (centres undefined) | 8 | · | · | · | · | ·
CCc1ccc(/C=C2\SC(=S)N(CCCC(=O)Nc3ccccc3C(=O)O)C2=O)cc1 | · | -2 | ? | 21 | 97* | 2
Nc1ccccc1-c1nnc(SCc2ccccc2Cl)[nH]c1=O | 3 | 14 | 4 | 5 | 31 | 15
CSC1=NC(=O)/C(=C/c2ccc(SC)cc2)S1 | 3 | -8 | 1 | -1 | 72 | 6
Cc1ccsc1C=NN=C1C(=O)Nc2ccccc21 | 2 | · | · | · | · | ·
CCn1nc(C)c(C=NNC(=O)c2ccoc2C)c1C | 4 | · | · | · | · | ·
SMILES | UCH37 inh | M18AAP inhibitor | HDAC3 inhib | FAS-TE inh | ALR inh | Rtt109 Vps75
COc1ccc(C=NNC(=O)c2ccc(Br)o2)cc1Cn1cc([N+](=O)[O-])cn1 | 0 | · | · | · | · | ·
O=C(Cc1ccccc1)NN=Cc1ccc(OCC(=O)Nc2ccccc2)cc1 | 8 | · | · | · | · | ·
Cc1sc(NC(=O)c2ccccc2F)c(CN2CCCCC2)c1C | -1 | -3 | 6 | 17 | 95* | 0
Cc1cc[n+](-c2[nH]c(=O)sc2C=NNC([S-])=Nc2ccccc2)cc1 | 23* | · | · | · | · | ·
CCN(CC)c1ccc(N2C(=O)CSC2=S)cc1 | 3 | 13 | 9 | 5 | 98* | 3
O=C(c1ccc(Cn2cc(Br)cn2)cc1)N1CCN(c2ccccc2)CC1 | 5 | 12 | 0 | 7 | 0 | 0
C/C(=N\Nc1ccc(Cl)cc1)c1c(O)cc(C)oc1=O | · | 11 | 6 | -2 | 99* | 6
COc1ccc(C(=O)NCC(=O)NN=Cc2cccnc2)cc1OC | 1 | · | · | · | · | ·
O=c1cc(-c2c(O)c3ccccc3n(Cc3ccccc3)c2=O)[nH][nH]1 | 3 | 1 | 8 | -6 | 67 | -6
O=C(NN=Cc1ccc([N+](=O)[O-])o1)c1cn(-c2ccccc2)nc1-c1ccccc1 | 8 | · | · | · | · | ·
COc1ccc(C(=O)CN2CCN(S(=O)(=O)c3cccc([N+](=O)[O-])c3)CC2)cc1OC | · | -6 | 53* | -2 | -18 | -1
CSc1nncc(C(C)=NNc2cccc(C)c2)n1 | 4 | · | · | · | · | ·
COc1ccc(CNC(=S)NN=Cc2ccncc2)cc1 | 34* | · | · | · | · | ·
Cn1c(=O)c2c(-c3ccccc3)n(-n3cnnc3)cc2n(C)c1=O | 0 | 7 | -1 | -6 | 96* | 5
NS(=O)(=O)c1ccc(NN=C/C=C/c2ccccc2[N+](=O)[O-])cc1 | 5 | · | · | · | · | ·
COc1ccccc1-c1nnc(SCC(=O)Nc2ccc3[nH]c(=O)[nH]c3c2)n1N | · | · | -3 | -6 | 98* | 1
COc1ccc(-c2cnnc(NN=Cc3ccc(C)o3)n2)cc1 | 6 | · | · | · | · | ·
O=C(/C=C/c1ccc(Cl)cc1)N(Cc1ccccc1)c1ccccn1 | 27* | 2 | -10 | 37 | -3 | ·
CCOC(=O)N1CCN(c2cc3[nH]c(=S)[nH]c3cc2F)CC1 | -4 | 7 | 12 | -7 | 90* | 16
COc1cccc(-c2nc(CS(=O)(=O)CC(=O)NC3CCCc4ccccc43)c(C)o2)c1 (centres undefined) | 6 | -2 | 3 | 16 | 89* | 28
Oc1ccc(N=Cc2cc(Br)c(N3CCOCC3)o2)cc1 | 10 | 16 | -8 | -9 | 86* | 10
O=C(Nc1ncc([N+](=O)[O-])s1)c1ccccc1Br | 7 | 0 | 5 | 4 | 97* | 12
NC(=NOC(=O)C1CCCCC1)c1cccc([N+](=O)[O-])c1 | 1 | · | · | · | · | ·
Cc1csc2nc(CSc3ccc(Cl)cc3)cn12 | 3 | 3 | -2 | 2 | 92* | 3
COc1ccccc1[C@@H]1C(c2ccc(F)cc2)=NN(c2ccccc2)[C@H]1C(=O)N1CCOC1=O | -29 | 2 | 10 | 84* | 0 | -1
SMILES | UCH37 inh | M18AAP inhibitor | HDAC3 inhib | FAS-TE inh | ALR inh | Rtt109 Vps75
CN1C(=O)C(=NOC(=O)c2cccc3ccccc23)c2ccccc21 | -3 | · | · | · | · | ·
CS(=O)(=O)N(CC(=O)N/N=C/c1ccccc1C(=O)O)c1cccc(Cl)c1Cl | · | 5 | 2 | -4 | -9 | -3
CC(=NNc1nc(N2CCOCC2)nc(N2CCOCC2)n1)c1ccc([N+](=O)[O-])cc1 | 10 | · | · | · | · | ·
CCOC(=O)c1cc2c(N)c(C(=O)c3cc(C#N)c(SC)nc3C)sc2nc1C | -45 | -14 | ? | 20 | -4 | 62*
Cc1ccc(NC2CCCN(C(=O)c3cccc4nccnc34)C2)cc1C (centres undefined) | 0 | 9 | 0 | -1 | 88* | -1
COc1cc(C(=O)NN=C(C)c2ccc(NC(=O)Cc3ccccc3)cc2)ccc1O | 5 | · | · | · | · | ·
